Measurements from paper PMC3775715 (Chemistry & biology, 2012).

Experiments:
A549 cells = assay: Metabolomics of steady-state metabolite levels in A549 cells; assay type: cell-based, human; settings: 24 hr, 0.5 uM for 9
recombinant PKM2 = recombinant PKM2 (Homo sapiens, UniProt P14618); assay: Biochemical activity assay against recombinant PKM2; settings: for reactivation of PKM2 inhibited by phenylalanine: PKM2 preincubated with phenylalanine for 30 min
Method in brief: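 Recombinant PKM2 was preincubated with phenylalanine for 30 min. Test compound or FBP was then added for 30 min, after which pyruvate kinase activity was measured.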

recombinant PKM2, sequence (P14618 whole entry): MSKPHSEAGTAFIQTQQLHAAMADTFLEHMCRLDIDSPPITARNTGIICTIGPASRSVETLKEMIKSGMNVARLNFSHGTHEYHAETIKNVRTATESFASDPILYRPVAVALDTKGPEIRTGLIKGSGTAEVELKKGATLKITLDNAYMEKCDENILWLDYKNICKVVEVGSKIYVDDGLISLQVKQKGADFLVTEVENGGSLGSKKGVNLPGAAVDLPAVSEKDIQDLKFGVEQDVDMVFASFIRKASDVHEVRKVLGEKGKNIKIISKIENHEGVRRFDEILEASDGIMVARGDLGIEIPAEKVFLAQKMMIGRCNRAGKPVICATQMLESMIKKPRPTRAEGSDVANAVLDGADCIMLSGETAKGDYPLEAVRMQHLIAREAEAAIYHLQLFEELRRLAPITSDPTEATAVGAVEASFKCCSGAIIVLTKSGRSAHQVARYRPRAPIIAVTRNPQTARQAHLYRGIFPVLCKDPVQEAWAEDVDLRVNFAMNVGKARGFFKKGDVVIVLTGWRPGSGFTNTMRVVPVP

| change in potency for PKM2 inhibited with phenylalanine (recombinant PKM2; PKM2 inhibited with phenylalanine) | Compound | changes in steady-state metabolite levels (A549 cells) | reactivation of PKM2 inhibited by phenylalanine (recombinant PKM2) |
| --- | --- | --- | --- |
| – | CCCCS(=N)(=O)CC[C@H](N)C(=O)O (stereo partly shown) [BSO, buthionine sulfoxime] | induced robust changes in steady-state metabolite pools | – |
| – | O=C(COP(=O)(O)O)[C@@H](O)[C@H](O)[C@H](O)COP(=O)(O)O [FBP, fructose 1,6-bisphosphate] | – | partially reactivate PKM2 to the low basal level of activity |
| eight times loss in potency | N[C@@H](CO)C(=O)O [Serine, serine] | – | partially restore the activity of PKM2 |
